{"source": "ChEMBL document CHEMBL3392958", "about": "“Evaluation of two novel antioxidants with differential effects on curcumin-induced apoptosis in C2 skeletal myoblasts; involvement of JNKs” (Bioorg Med Chem, 2015)", "key": {"[1]": {"experiment": "Cytoprotective activity against H2O2-induced cytotoxicity in mouse C2 cells assessed as cell viability at 15 uM after 24 hrs by MTT assay (reference value: 83.1 +/- 3.5%)", "type": "functional", "conditions": "C2, 24 h, read-out: Activity"}, "C2 [2]": {"tested_on": "C2", "experiment": "Inhibition of H2O2-induced ERK phosphorylation in mouse C2 cells at 15 uM pre-incubated for 30 mins before H2O2 exposure for 15 mins by SDS-PAGE and immunoblotting method", "type": "cell-based", "method_in_brief": "(§1)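 C2 myoblasts pre-incubated 30 min with compound, then 1 mM H2O2 for 15 min. Lysates in buffer G (30 µg) run on SDS–PAGE and immunoblotted for phospho-ERKs or phospho-JNKs, actin as loading control; ECL, densitometry; means ± sem, ≥3 experiments; one-way ANOVA with Bonferroni post-test.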"}, "[3]": {"experiment": "Cytotoxic activity against mouse C2 cells assessed as cell viability at 50 uM after 24 hrs by MTT assay (reference value: 100%)", "type": "cell-based", "conditions": "read-out: Activity", "method_in_brief": "(§2)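 Serum-deprived C2 myoblasts (≥3 h, 70% confluence) incubated with compound alone (DMSO vehicle) for 24 h; MTT read at 540 nm after lysis in 0.1 M HCl/isopropanol, expressed as % of untreated control; means ± sem of ≥3 independent experiments.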"}, "C2 [4]": {"tested_on": "C2", "experiment": "Inhibition of H2O2-induced JNK phosphorylation in mouse C2 cells at 15 uM pre-incubated for 30 mins before H2O2 exposure for 15 mins by SDS-PAGE and immunoblotting method", "type": "cell-based", "method_in_brief": "as §1"}, "[5]": {"experiment": "Cytoprotective activity against H2O2-induced cytotoxicity in mouse C2 cells assessed as cell viability at 50 uM after 24 hrs by MTT assay (reference value: 83.1 +/- 3.5%)", "type": "functional", "conditions": "C2, 24 h, read-out: Activity"}, "[6]": {"experiment": "Cytoprotective activity against H2O2-induced cytotoxicity in mouse C2 cells assessed as cell viability at 1 uM after 24 hrs by MTT assay (reference value: 83.1 +/- 3.5%)", "type": "functional", "conditions": "C2, 24 h, read-out: Activity"}, "[7]": {"experiment": "Cytoprotective activity against H2O2-induced cytotoxicity in mouse C2 cells assessed as cell viability at 30 uM after 24 hrs by MTT assay (reference value: 83.1 +/- 3.5%)", "type": "functional", "conditions": "C2, 24 h, read-out: Activity"}, "[8]": {"experiment": "Antioxidant activity assessed as DPPH free radical scavenging activity after 30 mins by spectrophotometry", "type": "physicochemical", "method_in_brief": "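DPPH radical (final 400 µM, in ethanol) mixed with test compound at 25–400 µM at room temperature; absorbance at 517 nm recorded at intervals over 90 min; % reducing capacity taken at 30 min, IC50 from this; means ± sem of at least two independent experiments.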"}, "C2 [9]": {"tested_on": "C2", "experiment": "Inhibition of curcumin-induced JNK in mouse C2 cells assessed as reduction in c-Jun phosphorylation at 15 uM pre-incubated for 30 mins before curcumin exposure for 4 hrs by Western blotting method", "type": "cell-based", "method_in_brief": "(§3)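 After 30 min pre-incubation with compound and 4 h 50 µM curcumin, nuclear extracts prepared by subcellular fractionation (25 µg) immunoblotted for phospho-c-Jun, with total c-Jun as loading control; densitometry, means ± sem of ≥3 experiments, one-way ANOVA/Bonferroni.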"}, "[10]": {"experiment": "Cytoprotective activity against curcumin-induced cytotoxicity in mouse C2 cells assessed as cell viability at 15 uM after 24 hrs by MTT assay (reference value: 83.8 +/- 0.4%)", "type": "functional", "conditions": "C2, 24 h, read-out: Activity"}, "[11]": {"experiment": "Cytotoxic activity against mouse C2 cells assessed as cell viability at 15 uM after 24 hrs by MTT assay (reference value: 100%)", "type": "cell-based", "conditions": "read-out: Activity", "method_in_brief": "as §2"}, "C2 [12]": {"tested_on": "C2", "experiment": "Inhibition of curcumin-induced JNK phosphorylation in mouse C2 cells at 15 uM pre-incubated for 30 mins before curcumin exposure for 2 hrs by SDS-PAGE and immunoblotting method"}, "C2 [13]": {"tested_on": "C2", "experiment": "Inhibition of curcumin-induced ERK phosphorylation in mouse C2 cells at 15 uM pre-incubated for 30 mins before curcumin exposure for 15 mins by SDS-PAGE and immunoblotting method", "type": "cell-based", "method_in_brief": "(§4)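 Cells pre-treated 30 min with compound, then 50 µM curcumin for 15 min; whole-cell extracts (buffer G, 30 µg) immunoblotted for phospho-ERKs, actin loading control, ECL and densitometry; means ± sem of ≥3 experiments, one-way ANOVA/Bonferroni.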"}, "C2 [14]": {"tested_on": "C2", "experiment": "Inhibition of curcumin-induced apoptosis in mouse C2 cells assessed as reduction in PARP cleavage at 30 uM pre-incubated for 30 mins before curcumin exposure for 4 hrs by SDS-PAGE and immunoblotting method", "type": "functional, cell-based", "method_in_brief": "(§5)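 C2 cells pre-incubated 30 min with compound, then 50 µM curcumin for 4 h; buffer G lysates (30 µg) immunoblotted with antibody detecting full-length PARP and the 89 kDa fragment, actin loading control; densitometry, means ± sem of ≥3 experiments, one-way ANOVA with Bonferroni.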"}, "C2 [15]": {"tested_on": "C2", "experiment": "Inhibition of H2O2-induced JNK phosphorylation in mouse C2 cells at 30 uM pre-incubated for 30 mins before H2O2 exposure for 15 mins by SDS-PAGE and immunoblotting method", "type": "cell-based", "method_in_brief": "as §1"}, "C2 [16]": {"tested_on": "C2", "experiment": "Inhibition of curcumin-induced JNK phosphorylation in mouse C2 cells at 30 uM pre-incubated for 30 mins before curcumin exposure for 2 hrs by SDS-PAGE and immunoblotting method"}, "C2 [17]": {"tested_on": "C2", "experiment": "Inhibition of curcumin-induced JNK in mouse C2 cells assessed as reduction in c-Jun phosphorylation at 30 uM pre-incubated for 30 mins before curcumin exposure for 4 hrs by Western blotting method", "type": "cell-based", "method_in_brief": "as §3"}, "C2 [18]": {"tested_on": "C2", "experiment": "Inhibition of curcumin-induced ERK phosphorylation in mouse C2 cells at 30 uM pre-incubated for 30 mins before curcumin exposure for 15 mins by SDS-PAGE and immunoblotting method", "type": "cell-based", "method_in_brief": "as §4"}, "[19]": {"experiment": "Cytotoxic activity against mouse C2 cells assessed as cell viability at 30 uM after 24 hrs by MTT assay (reference value: 100%)", "type": "cell-based", "conditions": "read-out: Activity", "method_in_brief": "as §2"}, "C2 [20]": {"tested_on": "C2", "experiment": "Inhibition of H2O2-induced ERK phosphorylation in mouse C2 cells at 30 uM pre-incubated for 30 mins before H2O2 exposure for 15 mins by SDS-PAGE and immunoblotting method", "type": "cell-based", "method_in_brief": "as §1"}, "[21]": {"experiment": "Cytoprotective activity against curcumin-induced cytotoxicity in mouse C2 cells assessed as cell viability at 30 uM after 24 hrs by MTT assay (reference value: 83.8 +/- 0.4%)", "type": "functional", "conditions": "C2, 24 h, read-out: Activity"}, "[22]": {"experiment": "Effect on PARP protein level in mouse C2 cells at 30 uM incubated for 30 mins by SDS-PAGE and immunoblotting method", "type": "cell-based", "conditions": "c2, 0.5 h"}, "[23]": {"experiment": "Effect on PARP protein level in mouse C2 cells at 15 uM incubated for 30 mins by SDS-PAGE and immunoblotting method", "type": "cell-based", "conditions": "c2, 0.5 h"}, "C2 [24]": {"tested_on": "C2", "experiment": "Inhibition of curcumin-induced apoptosis in mouse C2 cells assessed as reduction in PARP cleavage at 15 uM pre-incubated for 30 mins before curcumin exposure for 4 hrs by SDS-PAGE and immunoblotting method", "type": "functional, cell-based", "method_in_brief": "as §5"}, "C2 [25]": {"tested_on": "C2", "experiment": "Inhibition of curcumin-induced apoptosis in mouse C2 cells assessed as reduction in PARP cleavage at 2.5 uM pre-incubated for 30 mins before curcumin exposure for 4 hrs by SDS-PAGE and immunoblotting method", "type": "functional, cell-based", "method_in_brief": "as §5"}, "[26]": {"experiment": "Effect on PARP protein level in mouse C2 cells at 2.5 uM incubated for 30 mins by SDS-PAGE and immunoblotting method", "type": "cell-based", "conditions": "c2, 0.5 h"}}, "note": "The source made the active and inactive calls. No cut-off for these calls is given here.", "data": [{"smiles": "COc1cc(/C=C/C(=O)CC(=O)/C=C/c2ccc(O)c(OC)c2)ccc1O", "note": "[CURCUMIN]", "values": [{"measurement": "viability at 15 µM", "setting": "[1]", "result": 90.2, "unit": "%"}, {"measurement": "inhibition", "setting": "C2 [2]", "result": 55, "unit": "%"}, {"measurement": "viability at 24 h, 50 µM", "setting": "[3]", "result": 83.8, "unit": "%"}, {"measurement": "inhibition", "setting": "C2 [4]", "result": 81, "unit": "%"}, {"measurement": "viability at 50 µM", "setting": "[5]", "result": 53.6, "unit": "%"}, {"measurement": "viability at 1 µM", "setting": "[6]", "result": 85.5, "unit": "%"}, {"measurement": "viability at 30 µM", "setting": "[7]", "result": 93.1, "unit": "%"}]}, {"smiles": "Oc1ccc(/C=C/c2cc(O)cc(O)c2)cc1", "note": "[RESVERATROL]", "values": [{"measurement": "IC50", "setting": "[8]", "result": 96, "unit": "µM"}]}, {"smiles": "COc1ccc2[nH]cc(CCNC(C)=O)c2c1", "note": "[MELATONIN]", "values": [{"measurement": "inhibition", "setting": "C2 [9]", "result": 57, "unit": "%"}, {"measurement": "viability at 15 µM", "setting": "[1]", "result": 92.5, "unit": "%"}, {"measurement": "viability at 15 µM", "setting": "[10]", "result": 98.5, "unit": "%"}, {"measurement": "viability at 24 h, 15 µM", "setting": "[11]", "result": 96.9, "unit": "%"}, {"measurement": "inhibition", "setting": "C2 [12]", "result": 50, "unit": "%"}, {"measurement": "inhibition", "setting": "C2 [13]", "result": 53, "unit": "%"}]}, {"smiles": "CN1CC(O)(c2ccc(-c3ccccc3)cc2)Sc2ccccc21", "note": "(centres undefined)", "values": [{"measurement": "inhibition", "setting": "C2 [14]", "result": "Active"}, {"measurement": "IC50", "setting": "[8]", "result": 271, "unit": "µM"}, {"measurement": "inhibition", "setting": "C2 [15]", "result": 81, "unit": "%"}, {"measurement": "viability at 15 µM", "setting": "[1]", "result": 87.1, "unit": "%"}, {"measurement": "inhibition", "setting": "C2 [16]", "result": 50, "unit": "%"}, {"measurement": "viability at 50 µM", "setting": "[5]", "result": 97.6, "unit": "%"}, {"measurement": "viability at 1 µM", "setting": "[6]", "result": 81.6, "unit": "%"}, {"measurement": "inhibition", "setting": "C2 [17]", "result": 40, "unit": "%"}, {"measurement": "inhibition", "setting": "C2 [18]", "result": 53, "unit": "%"}, {"measurement": "viability at 24 h, 30 µM", "setting": "[19]", "result": 99.5, "unit": "%"}, {"measurement": "inhibition", "setting": "C2 [20]", "result": 55, "unit": "%"}, {"measurement": "viability at 30 µM", "setting": "[21]", "result": 99.1, "unit": "%"}, {"measurement": "Activity", "setting": "[22]", "result": "Non-toxic"}, {"measurement": "viability at 30 µM", "setting": "[7]", "result": 99.1, "unit": "%"}]}, {"smiles": "CN1CC(O)(c2ccc(-c3ccccc3)cc2)Oc2ccccc21", "note": "(centres undefined)", "values": [{"measurement": "inhibition", "setting": "C2 [9]", "result": "inactive"}, {"measurement": "IC50", "setting": "[8]", "result": 119, "unit": "µM"}, {"measurement": "Activity", "setting": "[23]", "result": "Non-toxic"}, {"measurement": "viability at 15 µM", "setting": "[1]", "result": 97.1, "unit": "%"}, {"measurement": "inhibition", "setting": "C2 [2]", "result": 55, "unit": "%"}, {"measurement": "inhibition", "setting": "C2 [4]", "result": 81, "unit": "%"}, {"measurement": "inhibition", "setting": "C2 [24]", "result": "inactive"}, {"measurement": "viability at 15 µM", "setting": "[10]", "result": 53.6, "unit": "%"}, {"measurement": "viability at 50 µM", "setting": "[5]", "result": 71.6, "unit": "%"}, {"measurement": "viability at 24 h, 15 µM", "setting": "[11]", "result": 98.1, "unit": "%"}, {"measurement": "inhibition", "setting": "C2 [12]", "result": "inactive"}, {"measurement": "viability at 1 µM", "setting": "[6]", "result": 84.6, "unit": "%"}, {"measurement": "inhibition", "setting": "C2 [13]", "result": 79, "unit": "%"}, {"measurement": "viability at 30 µM", "setting": "[7]", "result": 76.2, "unit": "%"}]}, {"smiles": "N#C/C(=C1/Nc2ccccc2S1)c1ccnc(NCCc2cccnc2)n1", "values": [{"measurement": "inhibition", "setting": "C2 [25]", "result": "Active"}, {"measurement": "Activity", "setting": "[26]", "result": "Non-toxic"}]}]}
